The subject of data set [1] is MCF7. As to the kind of experiment: Antiproliferative activity against human MCF7 cells assessed as inhibition of cell growth rate at 10 uM measured after 48 hrs by MTT assay. It counts as functional. Summed up:
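MCF-7 cells in DMEM with 10% FBS exposed to a single 10 µM concentration for 48 h. Read-out by MTT (0.5 mg/ml, 4 h, DMSO dissolution, A570). Inhibition rate given versus untreated control as mean ± SD, n = 3.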
(In general: Tetrazolium dyes change colour on reduction, which living cells bring about.)

A short description of data set [2]: Anticancer activity against human MDA-MB-231 cells assessed as inhibition of cell proliferation measured after 48 hrs by MTT assay. It is filed as functional, cell-based. As to conditions: MDA-MB-23, 48 h. Summed up: (§1)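 Cells seeded at ~5,000/well, grown 24 h to partial monolayer, then exposed 48 h at 37°C, 5% CO2 to 0.5, 1, 2, 4, 10 and 20 µM (DMSO ≤0.1%). MTT final 0.5 mg/ml for 4 h, formazan dissolved in DMSO, A570. Survival expressed as % of untreated control; IC50 from dose-response curves; three independent experiments. MDA-MB-231, MCF-7, HepG2 in DMEM; A549 and LO-2 in RPMI-1640; 10% FBS.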

For data set [3], the system named is MCF7. As to the kind of experiment: Anticancer activity against human MCF7 cells assessed as inhibition of cell proliferation measured after 48 hrs by MTT assay. It is filed as functional, cell-based. The conditions noted are these: MCF7, 48 h. Summed up:
as §1

A further data set relates to HepG2. The data set is described as follows: Anticancer activity against human HepG2 cells assessed as inhibition of cell proliferation measured after 48 hrs by MTT assay. It counts as functional, cell-based. As to conditions: HepG2, 48 h. In short, it runs like this: as §1
A further data set deals with A549. As to the kind of experiment: Anticancer activity against human A549 cells assessed as inhibition of cell proliferation measured after 48 hrs by MTT assay. It is filed as functional, cell-based. The conditions noted are these: A549, 48 h. In short, it runs like this:
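Cells seeded at ~5,000/well, grown 24 h to partial monolayer, then exposed 48 h at 37°C, 5% CO2 to 0.5, 1, 2, 4, 10 and 20 µM (DMSO ≤0.1%). MTT final 0.5 mg/ml for 4 h, formazan dissolved in DMSO, A570. Survival expressed as % of untreated control; IC50 from dose-response curves; three independent experiments.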

In a further data set the test system is L02. As to the kind of experiment: Cytotoxicity against human L02 cells assessed as reduction in cell viability measured after 48 hrs by MTT assay. It is filed as cell-based. The conditions noted are these: L02, 48 h. In short, it runs like this:
as §1

The nature of data set [4]: Prodrug release in human MDA-MB-231 cells assessed as increase in intracellular NO level at 25 uM measured after 2.5 hrs by total nitric oxide assay. It counts as ADME, cell-based. The conditions noted are these: mda-mb-23, 2.5 h. Summed up:
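MDA-MB-231 (2×10^5 cells/well) cultured 24 h, then treated 2.5 h with compound at 25 µM or DMSO. Cells harvested, lysed in nitric oxide assay buffer 1 h on ice; lysate NO quantified with a total nitric oxide assay kit. Mean ± SD, n = 3.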

Data set [5] in a line: Prodrug release in human MDA-MB-231 cells assessed as increase in intracellular NO level at 10 uM measured after 2.5 hrs by DAF-FM DA reagent based scanning electron microscopy. It is filed as ADME, cell-based. The conditions noted are these: mda-mb-231, 2.5 h, in the assay text read “laser scanning confocal microscopy” for “scanning electron microscopy”. In short, it runs like this: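 After 24 h growth at 5×10^4 cells/well, MDA-MB-231 cells loaded with DAF-FM DA (5 µM) 30 min at 37°C, 5% CO2, PBS-washed, then incubated 2.5 h with compound at 1 or 10 µM (scopoletin at 10 µM). NO fluorescence imaged by laser scanning confocal microscopy.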

The nature of data set [6]: Anticancer activity against human MDA-MB-231 cells assessed as inhibition of cell proliferation measured after 48 hrs in presence of 3-amino-7-hydroxy-6-methoxy-2H-chromen-2-one by MTT assay. It is filed as functional, cell-based. As to conditions: MDA-MB-23, 48 h. Summed up: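 MDA-MB-231 cells in DMEM with 10% FBS, ~5,000 cells/well, 24 h attachment, then compound for 48 h at 37°C, 5% CO2. MTT 0.5 mg/ml final for 4 h, DMSO solubilization, absorbance 570 nm; inhibition relative to untreated cells; experiments done three times.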

A word on the inhibition: it is the change of the read-out against control, counted positive when it falls. Broadly, the pIC50 is the IC50 on a negative log10 scale, so that one unit is a factor of ten.

pIC50: −log10 of the molar value.

As for `COc1cc2cc(N)c(=O)oc2cc1OCCCCCCOc1no[n+]([O-])c1S(=O)(=O)c1ccccc1`, in the data set with MCF7 [1], the inhibition at 10 µM is 84.4%. Besides, the pIC50 in data set [2] was 5.53; with MCF7 [3] it was 5.50; in the data set with HepG2, 5.51; with A549, 5.09; with L02, 4.99. Besides, the Drug metabolism entry in [4] is reported as “Metabolite_Detected”.

As for `COc1cc2ccc(=O)oc2cc1OCCCCOc1no[n+]([O-])c1S(=O)(=O)c1ccccc1`, the inhibition at 10 µM in the data set on MCF7 [1] was determined as 84.4%. For the same compound, the pIC50 in data set [2] was 5.55; in the data set on MCF7 [3], 5.52; with HepG2 it was 5.49; in the data set on A549, 5.21; with L02, 5.03. Moreover, the Drug metabolism result in [4] is “Metabolite_Detected”.

As to `COc1cc2cc(NC(C)=O)c(=O)oc2cc1OCCCCOc1no[n+]([O-])c1S(=O)(=O)c1ccccc1`, the inhibition at 10 µM in the data set on MCF7 [1] turned out to be 80.4%. Further, the pIC50 in data set [2] is 5.50; in the data set with MCF7 [3], 5.46; in the data set with HepG2, 5.48; with A549, 5.14; in the data set with L02 it was 5.04. The Drug metabolism result in data set [4] is given as “Metabolite_Detected”.

As for `COc1cc2cc(NC(C)=O)c(=O)oc2cc1OCCCCCOc1no[n+]([O-])c1S(=O)(=O)c1ccccc1`, in the data set on MCF7 [1], the inhibition at 10 µM was 73.6%. In addition, the pIC50 was 5.36 in data set [2]; 5.20 in the data set with MCF7 [3]; 5.27 in the data set with HepG2; 4.94 with A549; 4.86 with L02. In data set [4], the Drug metabolism entry is given as “Metabolite_Detected”.

Take `COc1cc2ccc(=O)oc2cc1OCCCCCOc1no[n+]([O-])c1S(=O)(=O)c1ccccc1`: the inhibition at 10 µM with MCF7 [1] is 87.1%. For the same compound, the pIC50 in [2] was 5.50; in the data set with MCF7 [3], 5.41; in the data set with HepG2 it was 5.47; with A549 it was 4.97; in the data set on L02 it was 5.05. Further, in data set [4], the Drug metabolism result was “Metabolite_Detected”.

Turning to `COc1cc2ccc(=O)oc2cc1OCCOc1no[n+]([O-])c1S(=O)(=O)c1ccccc1`, the inhibition at 10 µM with MCF7 [1] is 89.2%. The pIC50 in data set [2] is 5.54; in the data set with MCF7 [3], 5.45; in the data set on HepG2, 5.44; in the data set on A549, 5.14; in the data set on L02, 4.96. In addition, in data set [4], the Drug metabolism entry is reported as “Metabolite_Detected”.

Turning to `COc1cc2cc(NC(C)=O)c(=O)oc2cc1O`, in the data set with MCF7 [1], the inhibition at 10 µM stood at 5.21%.

Turning to `COc1cc2ccc(=O)oc2cc1OCCCCCCOc1no[n+]([O-])c1S(=O)(=O)c1ccccc1`, in the data set with MCF7 [1], the inhibition at 10 µM came to 84.8%. The pIC50 in [2] was 5.47; with MCF7 [3], 5.35; in the data set on HepG2, 5.42; in the data set with A549, 5.03; with L02 it was 4.91. Further, the Drug metabolism entry in data set [4] was “Metabolite_Detected”.

With `COc1cccc2c1C(=O)c1c(O)c3c(c(O)c1C2=O)C[C@@](O)(C(=O)CO)C[C@@H]3O[C@H]1C[C@H](N)[C@H](O)[C@H](C)O1` [DOXORUBICIN], the pIC50 in data set [2] was 6.26; in the data set on MCF7 [3], 6.22; with HepG2 it was 6.21; in the data set on L02 it was 6.23.

Turning to `COc1cc2cc(NC(C)=O)c(=O)oc2cc1OCCCOc1no[n+]([O-])c1S(=O)(=O)c1ccccc1`, the inhibition at 10 µM with MCF7 [1] was 88.5%. Further, the pIC50 is 5.42 in data set [2]; 5.62 with MCF7 [3]; 5.55 in the data set with HepG2; 5.01 in the data set on A549; 5.08 with L02. Also, the Drug metabolism entry in [4] is “Metabolite_Detected”.

As for `COc1cc2cc(N)c(=O)oc2cc1O`, in the data set with MCF7 [1], the inhibition at 10 µM was found to be 7.13%. In addition, in data set [2], the pIC50 was under 4.60.

For the compound `COc1cc2ccc(=O)oc2cc1O` [SCOPOLETIN], the inhibition at 10 µM in the data set with MCF7 [1] is 7.95%. Further, the negative logarithm of the IC50 (pIC50) (in data set [2]; in the data set on MCF7 [3]; in the data set with HepG2; with A549; in the data set on L02) was under 4.60 each time. In addition, the Drug metabolism result in data set [5] is “Metabolite_Notdetected”.

On to `COc1cc2cc(N)c(=O)oc2cc1OCCCCOc1no[n+]([O-])c1S(=O)(=O)c1ccccc1`, for which the inhibition at 10 µM in the data set with MCF7 [1] amounted to 89%. Also, the pIC50 in [2] is 5.71; in the data set on MCF7 [3], 5.64; with HepG2, 5.58; in the data set with A549, 5.30; with L02, 5.06. For the same compound, in [4], the Drug metabolism entry was “Metabolite_Detected”.

For the compound `COc1cc2cc(N)c(=O)oc2cc1OCCCCCOc1no[n+]([O-])c1S(=O)(=O)c1ccccc1`, the inhibition at 10 µM in the data set on MCF7 [1] was determined as 88.8%. In addition, the pIC50 is 5.62 in data set [2]; 5.58 in the data set with MCF7 [3]; 5.46 in the data set with HepG2; 5.16 with A549; 4.91 with L02. The Drug metabolism result in [4] was “Metabolite_Detected”.

Consider `COc1cc2cc(NC(C)=O)c(=O)oc2cc1OCCOc1no[n+]([O-])c1S(=O)(=O)c1ccccc1`, for which, in the data set on MCF7 [1], the inhibition at 10 µM worked out at 83.7%. The negative-log IC50 (pIC50) in data set [2] was 5.30; in the data set with MCF7 [3] it was 5.16; with HepG2, 5.32; with A549 it was 5.06; in the data set with L02 it was 4.99. Besides, the Drug metabolism result in data set [4] is reported as “Metabolite_Detected”.

In the case of `O=S(=O)(c1ccccc1)c1c(OCCCO)no[n+]1[O-]`, the values for the pIC50 in data set [2] and in [6] were 5.14 and 5.20, respectively.

In the case of `COc1cc2ccc(=O)oc2cc1OCCCOc1no[n+]([O-])c1S(=O)(=O)c1ccccc1`, the inhibition at 10 µM in the data set with MCF7 [1] is 88.6%. The pIC50 in [2] is 5.73; in the data set with MCF7 [3], 5.64; in the data set on HepG2, 5.54; in the data set with A549 it was 5.26; with L02, 5.11.

For `COc1cc2cc(NC(C)=O)c(=O)oc2cc1OCCCCCCOc1no[n+]([O-])c1S(=O)(=O)c1ccccc1`, the inhibition at 10 µM in the data set with MCF7 [1] came to 48.6%. Besides, the pIC50 in data set [2] was 5.10; in the data set with MCF7 [3] it was 4.95; in the data set with HepG2, 5.18; with A549, 4.83; in the data set with L02 it was 4.76. Besides, the Drug metabolism result in data set [4] is “Metabolite_Detected”.

As to `COc1cc2cc(N)c(=O)oc2cc1OCCOc1no[n+]([O-])c1S(=O)(=O)c1ccccc1`, the inhibition at 10 µM in the data set on MCF7 [1] was found to be 88.5%. Besides, the pIC50 was 5.61 in [2]; 5.56 in the data set on MCF7 [3]; 5.51 in the data set with HepG2; 5.23 with A549; 5.01 in the data set on L02. The Drug metabolism entry in [4] is reported as “Metabolite_Detected”.

These data come from ChEMBL document CHEMBL4765333, “Novel NO-releasing scopoletin derivatives induce cell death via mitochondrial apoptosis pathway and cell cycle arrest” (Eur J Med Chem, 2020).
